Compound activity (PubChem)
This is a sample that favours compounds with a hit; in the whole collection about 2.4% have one here.
Rtt109 Vps75: inhibitors of C. albicans Rtt109/Vps75 HAT, primary screen, biochemical, ThioGlo CoA-SH fluorescence, plate reader | Histone acetyltransferase RTT109 (Candida albicans (strain SC5314 / ATCC MYA-2876)), … | purified Rtt109/Vps75, 4 h | inhibition, % at 34.9 µM | 330,000 compounds, 0.16% hits;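 active means inhibition of at least 50% in every replicate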
Target sequence (Q5AAJ8 whole entry, looked up): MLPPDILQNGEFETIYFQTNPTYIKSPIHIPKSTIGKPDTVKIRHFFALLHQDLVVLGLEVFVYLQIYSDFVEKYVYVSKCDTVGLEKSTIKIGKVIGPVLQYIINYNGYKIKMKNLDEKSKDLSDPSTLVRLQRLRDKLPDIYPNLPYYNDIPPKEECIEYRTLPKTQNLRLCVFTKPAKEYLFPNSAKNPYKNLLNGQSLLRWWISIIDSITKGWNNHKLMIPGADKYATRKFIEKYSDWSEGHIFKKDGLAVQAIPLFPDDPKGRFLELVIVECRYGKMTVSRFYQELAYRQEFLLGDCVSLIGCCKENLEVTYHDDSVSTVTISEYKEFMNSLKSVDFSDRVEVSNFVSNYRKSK
HIV Env fusion: inhibitors of HIV-1 Env-driven cell-cell fusion, primary screen, HeLa-JRFL effector, CEM21 target cells, luciferase; 360,000 compounds, 1.1% hits; AID 651610, 2012; inhibition, % at 12.3 µM;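 active means mean replicate inhibition score of at least 50 and every replicate individually at or above 50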;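 further: 0% = plate neutral controls and 100% = maraviroc near 300 nM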
Cneo AK release: Cryptococcus neoformans cell lysis inducers, primary screen, AK release luminescence, single concentration | C. neoformans lysis, adenylate kinase release luminescence, 4 h; normalised: neutral wells 0, clomiphene wells 100 | lysis activity, % at 15 µM | 360,000 compounds, 0.2% hits;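 active means mean lysis activity across replicates of at least 80%, whatever share of replicates individually reach that level; inactive means mean lysis activity below 80%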
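read-out = cell lysis signal | test system = log-phase Cryptococcus neoformans yeast cells | input = cells at 5 × 10^6 per mL | medium = fresh YPD growth medium | signal = luminescent adenylate kinase detection reagent | timing = 4 h at 37 °C static, read 1 h later | dosing = single dose | controls = Clomiphene as positive lysis control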
miR122 inh: miR-122 Renilla sensor signal increase in Huh7, primary screen, miR-122 inhibitor project, cell-based, single point, plate reader; Huh7 miR-122 Renilla luciferase sensor, 48 h; neutral wells = 0, positive control = 100; activation (reporter increase), % at 12.5 µM; 340,000 compounds, 0.3% hits; AID 602342, 2012;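 active means mean replicate activation score at least 90 and every replicate individually at or above 90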;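 further: higher luciferase means less miR-122 activity so hits act as miR-122 inhibitors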
dFosB act-1: activators of delta FosB homodimer, primary screen, biochemical, fluorescence polarization, TAMRA-CDK5 oligo, single point. purified delta FosB; percent of positive-control signal above neutral wells. Protein FosB (Mus musculus), P13346. activation, % at 25 µM. AID 493131, 2011. 340,000 compounds, 0.99% hits;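 active means mean activation above about 17%, with every replicate also reaching it, limit read from the data, passing the limit was not always enough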
Target sequence (P13346 whole entry, looked up): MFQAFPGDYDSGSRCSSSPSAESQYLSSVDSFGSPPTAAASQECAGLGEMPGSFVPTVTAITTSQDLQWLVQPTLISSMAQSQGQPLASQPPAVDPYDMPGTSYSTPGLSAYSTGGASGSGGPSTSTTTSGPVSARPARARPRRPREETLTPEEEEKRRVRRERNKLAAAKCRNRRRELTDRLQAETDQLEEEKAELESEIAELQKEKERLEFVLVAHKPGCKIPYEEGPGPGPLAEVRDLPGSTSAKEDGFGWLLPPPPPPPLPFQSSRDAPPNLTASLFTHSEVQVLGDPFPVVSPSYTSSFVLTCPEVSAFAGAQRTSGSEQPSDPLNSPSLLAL
GSIS activator: GLuc luminescence reporter in INS-1E cells, primary screen for activators of glucose-dependent secretion of insulin. INS-1E GLuc reporter insulin secretion, 2-3 h. activation, % at 16.6 µM. 370,000 compounds, 0.61% hits. AID 743287, 2014;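 active means lowest replicate activation of at least 40%, so every replicate reaches that level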;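 further: 0% = median of neutral control wells and 100% = median of IBMX positive control wells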
dFosB act-2: activators of mouse delta FosB DNA binding, confirmation, biochemical, fluorescence polarization, TAMRA-CDK5 oligo, cherry-picked samples; shares compounds with dFosB act-1; purified delta FosB; normalised: neutral wells 0, positive control 100; activation, % at 24.9 µM; 2,400 tested, under 10 active; AID 588690, 2011;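 active means highest replicate activation at or above 34% and every replicate reaching that threshold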;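 further: higher polarization means more probe DNA bound by delta FosB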
* = called active by the depositor; ? = inconclusive; · = no result given; [ ] = remark or other dose.

SMILES	Rtt109 Vps75	HIV Env fusion	Cneo AK release	miR122 inh	dFosB act-1	GSIS activator	dFosB act-2
CCNc1nc(Cl)nc(-c2cn(-c3ccccc3)c3ccccc23)n1	-6.6	-3.1	·	·	21.6*	-7.9	3.0
CCOc1ccc(NC(=O)Cn2nnc(-c3ccccc3NC(=O)c3cccs3)n2)cc1	-2.9	·	-0.9	-10.9	52.1*	·	5.0
CC(C)NC(=O)N(C)C[C@@H]1Oc2ccc(N)cc2CC(=O)N(C)C[C@H]1C	·	·	·	·	·	5.9	·
Cn1c(=O)oc2cc(S(=O)(=O)N3CCCC(C(=O)NCc4ccc5c(c4)OCO5)C3)ccc21 (configuration not stated)	-3.8	13.1	1.5	-4.7	46.3*	7.0	2.3
Cc1ccc(S(=O)(=O)Nc2cccc3c2O[C@H](CN(C)Cc2ccc(Cl)c(Cl)c2)[C@H](C)CN([C@@H](C)CO)C3=O)cc1	·	·	·	·	·	-12.6	·
O=C(COc1ccc(/C=N/NC(=O)c2cc3ccccc3o2)cc1Br)Nc1ccccc1	-11.9	·	0.0	-3.3	65.8*	·	4.0
C[C@@H]1CN([C@@H](C)CO)C(=O)Cc2cc(NC(=O)Cn3cnnn3)ccc2O[C@H]1CN(C)C	·	5.5[16.7 µM]	2.3	-7.8[16.7 µM]	·	14.2	·
COc1cccc(Nc2nc3ccc(C(=O)c4ccccc4)cc3n3cnnc23)c1	-1.0	37.0	0.3	-0.8	18.7*	5.1	0.4
COc1ccc(Cl)cc1NC(=O)C1Cc2ccccc2CN1S(C)(=O)=O (configuration not stated)	10.1	-0.3	1.0	4.8	-11.0	12.1	·
COc1ccc2c3c(n(C)c2c1)[C@H](CO)NCC31CN(C(=O)c2ccc(F)cc2)C1	·	·	·	·	·	9.5	·
COc1ccc2cc(OCC(=O)NNC(=O)Nc3ccc(F)cc3)ccc2c1	17.0	4.6	-1.8	-2.6	21.2*	13.9	0.4
C[C@@H]1CCCCO[C@@H](CN(C)Cc2ccc(C(=O)Nc3ccccc3N)cc2)[C@@H](C)CN([C@H](C)CO)C(=O)c2cc(NC(=O)C3CCCCC3)ccc2O1	·	·	·	·	·	2.2	·
CN(C)CCCN(C(=O)c1ccc(Cl)s1)c1nc2cc3c(cc2s1)OCO3	2.3	-4.5	-2.3	5.6	18.0*	-29.8	3.5
COc1ccc(NS(=O)(=O)c2cccc(C(=O)OCC(=O)Nc3cc(C)on3)c2)cc1	-9.8	-136.0	0.9	-2.7	19.9*	·	-1.3
CC(NNC(=S)N1CCN(c2ccccn2)CC1)c1nccc2ccccc12 (configuration not stated)	-4.5	-19.8	·	18.3	-9.7	0.0	·
O=C(Nc1cccc(-n2cnnn2)c1)c1cc2ccccc2o1	-0.5	-18.5	-5.4	·	36.9*	14.1	6.4
CC(=O)c1cccc(NC(=O)Cn2c(=O)oc3cc(S(=O)(=O)N4CCCC4)ccc32)c1	8.0	5.1	0.1	10.1	32.8*	-23.2	-0.4
O=C(Nc1ccncc1)C1COc2ccccc2O1 (configuration not stated)	1.2	·	-1.4	-0.9	-0.3	·	·
COc1cccc(NC(=O)N(C)C[C@H]2OCc3cnnn3CCCC(=O)N([C@@H](C)CO)C[C@H]2C)c1	·	·	·	2.6[16.7 µM]	·	-10.2	·
Cc1ccc(NC(=O)CSc2nncn2-c2ccccn2)cc1Cl	-3.1	-45.2	-3.6	·	25.6*	-4.0	-4.0
O=C(C[C@H]1C=C[C@@H](NS(=O)(=O)c2ccccc2F)[C@H](CO)O1)NCCCN1CCOCC1	·	·	-3.1	·	·	-1.5	·
Cc1ccc2nc(-c3ccc(SCC(=O)Nc4ccc5c(c4)OCCO5)nc3)[nH]c2c1	-6.4	·	·	·	49.7*	-7.9	-5.4
COC(=O)c1ccc(Nc2nc3ccc(C)cc3n3cnnc23)cc1	-3.5	-27.9	4.8	-5.1	-1.2	-1.7	·
CCSc1ccc2c(c1)N(CCCN1CCN(C)CC1)c1ccccc1S2	17.8	5.9	3.9	-2.7	7.8	·	·
CN(C)CCCN(C(=O)c1ccc(C(=O)c2ccccc2)cc1)c1nc2ccc(F)cc2s1	?	-20.9	3.3	1.9	30.0*	·	-0.3
SMILES	Rtt109 Vps75	HIV Env fusion	Cneo AK release	miR122 inh	dFosB act-1	GSIS activator	dFosB act-2
CCCn1c(N)c(C(=O)CSc2n[nH]c(-c3ccc(C)cc3)n2)c(=O)[nH]c1=O	-7.9	10.8	0.6	·	27.7*	-1.9	-1.9
COc1ccc(NC(=O)c2cc(-c3ccc4c(c3)OCO4)on2)cc1	1.8	-14.7	-1.7	·	26.3*	5.4	-0.8
CCCNC(=O)N1CC2(CN(C(=O)C3CCC3)C2)c2c([nH]c3cc(OC)ccc23)[C@@H]1CO	·	·	·	·	·	13.9	·
Cc1ccccc1OCCOc1cccc(/C=N/NC(=O)Cc2nnc(N)s2)c1	-10.1	·	-1.9	3.5	48.5*	·	-1.4
C[C@@H]1CN([C@H](C)CO)S(=O)(=O)c2ccc(C#CC3CC3)cc2O[C@H]1CN(C)C(=O)c1ccccn1	·	-11.5[16.7 µM]	0.2	6.4[16.7 µM]	·	-13.2	·
Cc1ccc2c(c1)sc(C)[n+]2CCCS(=O)(=O)[O-]	?	11.1	-0.6	-4.6	-5.7	6.4	·
CN(C)CCCN(C(=O)c1nc2ccccc2s1)c1nc2ccc(F)cc2s1	-2.0	-8.4	1.5	-1.2	13.6	9.9	·
Cc1nn(-c2ccccc2)c(Cl)c1/C=N/O	-4.4	-19.6	·	·	3.2	13.1	·
COc1ccc(C(=O)NCCNc2nc3cc(C)c(C)cc3cc2C)cc1	1.5	8.8	1.8	·	25.2*	-10.4	4.4
COC(=O)Nc1ccc(S(=O)(=O)NNC(=O)c2c(O)c3ccccc3n(C)c2=O)cc1	-1.8	10.4	-2.1	-0.9	40.9*	6.4	0.0
O=C(Nc1ccccc1)Nc1ccc2c(c1)[C@H]1C[C@H](CC(=O)N3CCOCC3)O[C@@H](CO)[C@H]1O2	·	23.6[16.7 µM]	2.6	0.7[16.7 µM]	·	6.9	·
CC(C)NC(=O)Nc1ccc2c(c1)CC(=O)N([C@@H](C)CO)C[C@H](C)[C@@H](CN(C)S(=O)(=O)c1cccs1)O2	·	-3.6[16.7 µM]	3.7	-9.2[16.7 µM]	·	17.5	·
COc1ccc(NS(=O)(=O)c2cccc(NC(=O)COc3ccccc3[N+](=O)[O-])c2)cc1	-8.5	0.1	-0.3	145.8*	25.0*	-2.9	1.4
